Measured values reported in PMC8548355 (Medicinal Chemistry Research, 2021).
Converted amounts (≈) assume the structure as drawn.

Tests used:
MRSA NRS 10192 = assay: MIC against clinical MRSA isolate NRS 10192; format: cell-based; settings: Staphylococcus aureus, MRSA|NRS10192, read-out: MIC against MRSA NRS 10192
MRSA NRS 10193 = assay: MIC against clinical MRSA isolate NRS 10193; format: cell-based; settings: Staphylococcus aureus, MRSA|NRS10193, read-out: MIC against MRSA NRS 10193
MRSA NRS 10194 = assay: MIC against clinical MRSA isolate NRS 10194; format: cell-based; settings: Staphylococcus aureus, MRSA|NRS10194, read-out: MIC against MRSA NRS 10194
VRSA VRS 1 = assay: MIC against clinical VRSA isolate VRS 1; format: cell-based; settings: Staphylococcus aureus, read-out: MIC against VRSA VRS 1
VRSA VRS 12 = assay: MIC against clinical VRSA isolate VRS 12; format: cell-based; settings: Staphylococcus aureus, read-out: MIC against VRSA VRS 12
MRSA NRS 10191 = assay: MIC against clinical MRSA isolate NRS 10191; format: cell-based; settings: Staphylococcus aureus, MRSA|NRS10191, read-out: MIC against MRSA NRS 10191
MRSA NRS 10129 = assay: MIC against clinical MRSA isolate NRS 10129; format: cell-based; settings: Staphylococcus aureus, MRSA|NRS10129, read-out: MIC against MRSA NRS 10129
MRSA NRS 10198 = assay: MIC against clinical MRSA isolate NRS 10198; format: cell-based; settings: Staphylococcus aureus, MRSA|NRS10198, read-out: MIC against MRSA NRS 10198
MRSA NRS 10186 = assay: MIC against clinical MRSA isolate NRS 10186; format: cell-based; settings: Staphylococcus aureus, MRSA|NRS10186, read-out: MIC against MRSA NRS 10186
VRSA VRS 4 = assay: MIC against clinical VRSA isolate VRS 4; format: cell-based; settings: Staphylococcus aureus, read-out: MIC against VRSA VRS 4
MRSA NRS 10100 = assay: MIC against clinical MRSA isolate NRS 10100; format: cell-based; settings: Staphylococcus aureus, MRSA|NRS10100, read-out: MIC against MRSA NRS 10100
S. aureus ATCC 29213 [1] = assay: MIC by broth microdilution against S. aureus ATCC 29213; format: cell-based, Staphylococcus aureus; settings: Staphylococcus aureus, ATCC29213, read-out: MIC against S. aureus ATCC 29213, broth microdilution, 37 °C, 16–18 h
[2] = test system: clinical MDR S. aureus isolates (MRSA and VRSA); assay: MIC against clinical MDR S. aureus isolates, whole panel; format: cell-based, Staphylococcus aureus; settings: nine MRSA and three VRSA strains
E. coli ATCC 25922 = assay: MIC by broth microdilution against E. coli ATCC 25922; format: cell-based; settings: Escherichia coli, ATCC25922, read-out: MIC against E. coli ATCC 25922
K. pneumoniae BAA 1705 = assay: MIC by broth microdilution against K. pneumoniae BAA 1705; format: cell-based; settings: Klebsiella pneumoniae, BAA1705, read-out: MIC against K. pneumoniae BAA 1705
A. baumannii BAA 1605 = assay: MIC by broth microdilution against A. baumannii BAA 1605; format: cell-based; settings: Acinetobacter baumannii, BAA1605, read-out: MIC against A. baumannii BAA 1605
MRSA NRS 10119 = assay: MIC against clinical MRSA isolate NRS 10119; format: cell-based; settings: Staphylococcus aureus, MRSA|NRS10119, read-out: MIC against MRSA NRS 10119
Vero cells (ATCC CCL-81) = assay: Cell cytotoxicity assay; format: cell-based; settings: CC50 Vero cells / MIC S. aureus ATCC 29213
S. aureus ATCC 29213 [3] = assay: Drug interaction of 22 with FDA-approved drugs, checkerboard method; format: cell-based, Staphylococcus aureus; settings: for MIC of drug in the presence of “22” “B”: S. aureus ATCC 29213, checkerboard, in combination with 22; for MIC: Staphylococcus aureus, ATCC29213, 24 h, read-out: MIC (drug alone); for Inference (drug interaction): combination of 22 with the drug, S. aureus ATCC 29213
S. aureus ATCC 29213 [4] = assay: Time–kill kinetics; format: cell-based, Staphylococcus aureus; settings: 10× MIC, 24 h
Summary of the method: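 Bacteria diluted to ~10^6 cfu/mL and exposed to test compound at 1× and 10× MIC, with controls, at 37 °C for 24 h. Samples taken at 1, 6 and 24 h, serially diluted ten-fold in PBS, and spread on MHA. Plates incubated at 37 °C for 24 h and colonies counted. Surviving cfu/mL plotted against time with and without compound.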

SMILES	MIC (MRSA NRS 10192)	MIC (MRSA NRS 10193)	MIC (MRSA NRS 10194)	MIC (VRSA VRS 1)	MIC (VRSA VRS 12)	MIC (MRSA NRS 10191)	MIC (MRSA NRS 10129)	MIC (MRSA NRS 10198)	MIC (MRSA NRS 10186)	MIC (VRSA VRS 4)	MIC (MRSA NRS 10100)	MIC (S. aureus ATCC 29213 [1])	MIC against MRSA and VRSA isolates (range over the panel) [2]	MIC (E. coli ATCC 25922)	MIC (K. pneumoniae BAA 1705)	MIC (A. baumannii BAA 1605)	MIC (MRSA NRS 10119)	Selectivity index with respect to S. aureus ATCC 29213 (SI) (Vero cells (ATCC CCL-81))	MIC of drug in the presence of “22” “B” (S. aureus ATCC 29213 [3])	MIC (S. aureus ATCC 29213 [3])	also measured
O=C(Nc1ccc(Br)cc1)c1cc(Cl)ccc1O [Compound 25, 5-Chloro-N-(4ʹ-bromophenyl)-2-hydroxybenzamide]	0.5 µg/mL (≈ 1.53 µM)	0.5 µg/mL (≈ 1.53 µM)	0.5 µg/mL (≈ 1.53 µM)	0.5 µg/mL (≈ 1.53 µM)	0.5 µg/mL (≈ 1.53 µM)	0.5 µg/mL (≈ 1.53 µM)	0.5 µg/mL (≈ 1.53 µM)	0.5 µg/mL (≈ 1.53 µM)	0.5 µg/mL (≈ 1.53 µM)	0.5 µg/mL (≈ 1.53 µM)	0.5 µg/mL (≈ 1.53 µM)	0.5 µg/mL (≈ 1.53 µM)	0.25 to 0.5 µg/mL	> 64 µg/mL	> 64 µg/mL	> 64 µg/mL	0.25 µg/mL (≈ 0.766 µM)				
O=C(Nc1cccc(C(F)(F)F)c1)c1cc(Cl)ccc1O [Compound 23, 5-Chloro-N-(3ʹ-(trifluoromethyl)phenyl)-2-hydroxybenzamide]												0.5 µg/mL (≈ 1.58 µM)		> 64 µg/mL	> 64 µg/mL	> 64 µg/mL		<10			
C[C@H]1COc2c(N3CCN(C)CC3)c(F)cc3c(=O)c(C(=O)O)cn1c23 [Levofloxacin, reference compound]	8 µg/mL (≈ 22.1 µM)	32 µg/mL (≈ 88.6 µM)	0.125 µg/mL (≈ 0.346 µM)	64 µg/mL (≈ 177 µM)	32 µg/mL (≈ 88.6 µM)	16 µg/mL (≈ 44.3 µM)	0.25 µg/mL (≈ 0.692 µM)	32 µg/mL (≈ 88.6 µM)	8 µg/mL (≈ 22.1 µM)	> 64 µg/mL	0.25 µg/mL (≈ 0.692 µM)	0.25 µg/mL (≈ 0.692 µM)		0.0156 µg/mL (≈ 0.0432 µM)	64 µg/mL (≈ 177 µM)	8 µg/mL (≈ 22.1 µM)	16 µg/mL (≈ 44.3 µM)	>400	0.25 µg/mL	0.25 µg/mL	Inference (drug interaction) (S. aureus ATCC 29213 [3]): No interaction
CN[C@H](CC(C)C)C(=O)N[C@H]1C(=O)N[C@@H](CC(N)=O)C(=O)N[C@H]2C(=O)N[C@H]3C(=O)N[C@H](C(=O)N[C@H](C(=O)O)c4cc(O)cc(O)c4-c4cc3ccc4O)[C@H](O)c3ccc(c(Cl)c3)Oc3cc2cc(c3O[C@@H]2O[C@H](CO)[C@@H](O)[C@H](O)[C@H]2O[C@H]2C[C@](C)(N)[C@H](O)[C@H](C)O2)Oc2ccc(cc2Cl)[C@H]1O [Vancomycin, reference compound]	2 µg/mL (≈ 1.38 µM)	2 µg/mL (≈ 1.38 µM)	1 µg/mL (≈ 0.69 µM)	> 64 µg/mL	> 64 µg/mL	2 µg/mL (≈ 1.38 µM)	1 µg/mL (≈ 0.69 µM)	2 µg/mL (≈ 1.38 µM)	1 µg/mL (≈ 0.69 µM)	> 64 µg/mL	2 µg/mL (≈ 1.38 µM)						2 µg/mL (≈ 1.38 µM)		0.5 µg/mL	1 µg/mL	Inference (drug interaction) (S. aureus ATCC 29213 [3]): No interaction; cfu reduction in time–kill kinetics (S. aureus ATCC 29213 [4]): ~ 9 log10 cfu/mL
O=C(Nc1ccc(Br)c(C(F)(F)F)c1)c1ccccc1O [Compound 21, N-(4ʹ-bromo-3ʹ-(trifluoromethyl)phenyl)-2-hydroxybenzamide]												0.5 µg/mL (≈ 1.39 µM)		> 64 µg/mL	> 64 µg/mL	> 64 µg/mL		<10			
C[C@@H](O)[C@H]1C(=O)N2C(C(=O)O)=C(S[C@@H]3CN[C@H](C(=O)N(C)C)C3)[C@H](C)[C@H]12 [Meropenem, reference compound]	32 µg/mL (≈ 83.4 µM)	> 64 µg/mL	4 µg/mL (≈ 10.4 µM)	> 64 µg/mL	16 µg/mL (≈ 41.7 µM)	> 64 µg/mL	16 µg/mL (≈ 41.7 µM)	> 64 µg/mL	16 µg/mL (≈ 41.7 µM)	> 64 µg/mL	64 µg/mL (≈ 167 µM)						> 64 µg/mL		0.5 µg/mL	0.5 µg/mL	Inference (drug interaction) (S. aureus ATCC 29213 [3]): No interaction
O=C(Nc1ccc(Cl)cc1)c1cc(Cl)ccc1O [Compound 24, 5-Chloro-N-(4ʹ-chlorophenyl)-2-hydroxybenzamide]	0.5 µg/mL (≈ 1.77 µM)	0.5 µg/mL (≈ 1.77 µM)	0.5 µg/mL (≈ 1.77 µM)	0.5 µg/mL (≈ 1.77 µM)	0.5 µg/mL (≈ 1.77 µM)	0.5 µg/mL (≈ 1.77 µM)	0.5 µg/mL (≈ 1.77 µM)	0.5 µg/mL (≈ 1.77 µM)	0.5 µg/mL (≈ 1.77 µM)	0.5 µg/mL (≈ 1.77 µM)	0.5 µg/mL (≈ 1.77 µM)	0.5 µg/mL (≈ 1.77 µM)	0.25 to 0.5 µg/mL	> 64 µg/mL	> 64 µg/mL	> 64 µg/mL	0.25 µg/mL (≈ 0.886 µM)				
O=C(Nc1ccc(Cl)c(C(F)(F)F)c1)c1cc(Cl)ccc1O [Compound 20, 5-Chloro-N-(4ʹ-chloro-3ʹ-(trifluoromethyl)phenyl)-2-hydroxybenzamide]	0.5 µg/mL (≈ 1.43 µM)	0.5 µg/mL (≈ 1.43 µM)	0.5 µg/mL (≈ 1.43 µM)	0.5 µg/mL (≈ 1.43 µM)	0.5 µg/mL (≈ 1.43 µM)	0.5 µg/mL (≈ 1.43 µM)	0.5 µg/mL (≈ 1.43 µM)	0.5 µg/mL (≈ 1.43 µM)	0.5 µg/mL (≈ 1.43 µM)	0.25 µg/mL (≈ 0.714 µM)	0.5 µg/mL (≈ 1.43 µM)	0.25 µg/mL (≈ 0.714 µM)	0.25 to 0.5 µg/mL	> 64 µg/mL	> 64 µg/mL	> 64 µg/mL	0.5 µg/mL (≈ 1.43 µM)				
